This is an account of results in paper PMC7468331 (Acta Pharmacologica Sinica, 2019).

For the test, the system named is HFD-induced obese mice. As to the kind of experiment: HFD-induced obese mice. As to conditions: HFD-fed mice. Format: in vivo, C57BL/6J male mice. In a few lines: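 Male C57BL/6J mice, 5 weeks old, SPF, 12 h light/dark cycle, were fed high-fat diet. After 10 weeks they were randomised to daily gavage with vehicle, test compound (25 or 50 mg/kg) or reference ACC inhibitor (50 mg/kg) to week 22, with food intake and weight recorded weekly. Liver read-outs: H&E, Oil red O, sirius red, F4/80 immunofluorescence, α-SMA IHC, qPCR (ΔΔCt, 18S) and Western blot (β-actin).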

SMILES strings stand for the structures.

In the case of `Cc1nc2ccc(C(=O)N3CCC4(CC3)CC(=O)c3c(cnn3C(C)C)C4)cc2[nH]1` [PF-05175157], for the setting “50 mg/kg ig daily”, the “activation of macrophages (liver F4/80)” value is on record as “failed to prevent”. Moreover, where the note is “ig daily, sirius red staining”, the “Col1a1 gene expression and collagen accumulation in the liver” value is “not observed”.
